In the library only some 3.8% were active in any assay of this set; here they are far more common.
T cell modulator: T cell immune modulation candidate. 330,000 tested, 0.068% active. 2C CD8+ T cell-vesicle binding, flow cytometry; hits give low values. response (vesicle binding), % at 7 µM;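 active = response, share of CD8 T cells binding vesicles, and their 90th percentile fluorescence all below set limits, cut at about 80% in these data, passing the limit was not always enough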;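 also: values below 100% mean blocked vesicle binding to the CD8+ T cells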
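incubation = binding step 1.5 h, 37 °C, antibody labelling 20 min, ice | test system = 2C mouse CD8+ T cells | read-out basis = percent CD8+ FL2 mean versus row control | controls = Peptide-free naked vesicles (low) and QL9 vesicles with 0.7% DMSO vehicle (high) | detection = flow cytometry of vesicle-bound cells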
rCAG RNA binder: molecules binding r(CAG) RNA repeats | r(CAG) RNA repeat, TO-PRO-1 dye displacement fluorescence | inhibition, % at 3 µM | 370,000 tested, 1.3% active | AID 651821;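 active = inhibition above the plate cutoff, the mean of all test compounds on that plate plus 3 SD, cut at about 35% in these data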;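 also: 0% = DMSO alone and 100% = 100 µM mitoxantrone as full dye displacement; higher means more dye released from RNA so lower well fluorescence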
Beta2AR agonist: agonists of human beta-2 adrenergic receptor inducing internalization; P07550; 340,000 tested, 0.43% active; Am2.2-beta2AR cells, FAP receptor internalization, flow cytometry; response, % (concentration not given with the values); AID 504454;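 active = response above a set limit, near 3 SD of response in nonfluorescent compounds, cut at about 42% in these data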
Target sequence (P07550 whole entry, looked up): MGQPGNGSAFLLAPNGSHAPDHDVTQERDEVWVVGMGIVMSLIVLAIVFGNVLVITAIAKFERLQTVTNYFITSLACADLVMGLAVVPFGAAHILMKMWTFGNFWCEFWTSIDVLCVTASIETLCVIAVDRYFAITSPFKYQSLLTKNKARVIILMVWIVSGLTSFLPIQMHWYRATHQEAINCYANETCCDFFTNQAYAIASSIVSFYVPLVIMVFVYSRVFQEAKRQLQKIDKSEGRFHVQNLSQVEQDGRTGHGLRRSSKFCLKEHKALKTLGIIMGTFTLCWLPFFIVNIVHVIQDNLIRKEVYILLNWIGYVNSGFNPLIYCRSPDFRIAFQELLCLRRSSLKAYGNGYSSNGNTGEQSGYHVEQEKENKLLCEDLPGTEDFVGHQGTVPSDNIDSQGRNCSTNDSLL
Exocytosis inh: lytic granule exocytosis inhibition; inhibition, % at 10 µM; 360,000 tested, 0.66% active; TALL-104 LAMP-1 surface exposure, flow cytometry; cells stimulated with thapsigargin and PMA;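 active = inhibition above about 55%, limit read from the data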
MPTP block: permeability transition pore inhibition. isolated mouse mitochondria, Ca2+ swelling absorbance, 30 min. inhibition, % at 10 µM. 360,000 tested, 1.4% active;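 active = inhibition of 50% or more, scaled per plate between neutral and stimulator controls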;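 also: 0% = DMSO wells given calcium and 100% = 1 mM EGTA wells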
V-ATPase pH: yeast V-ATPase proton transport regulation by pHLuorin | S. cerevisiae, pHLuorin cytosolic pH fluorescence | response, % at 10 µM | 350,000 tested, 0.37% active; in the data active = response mostly above about 7.3%, no sharp cut-off; inactive = mostly below about 5.4%; also: actives read high
VATPase regulator: modulates yeast V-ATPase proton transport. shares compounds with V-ATPase pH. S. cerevisiae pHLuorin cytosolic pH. response, % at 10 µM. 980 tested, 2% active. AID 602197; in the data active = response above about 24%;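 also: plate controls were vehicle wells for no effect and positive control wells for full effect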
Numbers without * were called inactive; nt = no result given.

SMILES	T cell modulator	rCAG RNA binder	Beta2AR agonist	Exocytosis inh	MPTP block	V-ATPase pH	VATPase regulator
CCCn1c(=O)c2sccc2n2c(CCCC(=O)NC3CCN(Cc4ccccc4)CC3)nnc12	123	-6	1	-1	2	10*	-1
O=C(O)Cc1ccc(NS(=O)(=O)c2ccccc2Cl)cc1	400	1	-4	-1	-1	1	nt
COc1c(O)cc2oc(-c3ccc(O)cc3)cc(=O)c2c1O	538	8	-1	8	0	-3	nt
Cc1cc(NC(=O)Nc2cccc(Cl)c2)no1	nt	3	nt	-7	17	nt	nt
COC(=O)[C@]12C[C@H](CC(=O)NCc3ccc(C)o3)C(=O)N(Cc3ccco3)C1=C[C@H](C(C)(C)C)O[C@@H]2C	nt	3	nt	nt	nt	nt	nt
O=C(C1CCN(c2nc(-c3ccccc3)nc3c2CCC3)CC1)N1CCC(O)CC1	233	-6	-24	0	-2	11*	-1
O=C(O)c1[nH]c2ccccc2c1-c1ccccc1	155	7	-2	-3	1	-4	nt
CC(c1ccc(NC(=O)OC(C)(C)C)cc1)c1cn(C)c2ccccc12 (stereo not drawn)	nt	0	nt	nt	nt	nt	nt
COc1ccccc1NC(=O)c1ccccc1S(=O)(=O)c1ccccc1[N+](=O)[O-]	271	3	8	-3	0	11*	6
CSc1nnc(-c2ccccc2)o1	360	9	-9	-1	-1	0	1
Cc1cc(OCC(=O)NCC(C)C)cc(C)c1Br	320	3	4	-1	-1	-2	nt
COC(=O)c1c(-c2ccc(OC)cc2)c2c(c3c4cc(OC)ccc4n(S(=O)(=O)c4ccc(C)cc4)c13)C(=O)N(C)C2	nt	16	nt	nt	nt	nt	nt
O=C(OCc1ccccc1Cl)c1cccnc1Cl	259	0	1	-6	1	9.5*	1
Cc1cc(SC#N)cc(C)c1NC(=O)CCl	291	1	35	0	3	1	nt
Cc1ccc(-c2nc(C3CCCN(S(=O)(=O)c4ccccc4)C3)no2)cc1 (stereo not drawn)	nt	1	nt	nt	nt	nt	nt
Cc1ccc(Nc2nc3ccccc3c(=O)[nH]2)cc1C	234	32	12	1	3	11*	-1
O=c1c2ccccc2ncn1-c1ccc(Cl)cc1	579	-6	-3	-2	1	-4	4
Cn1c(C(C#N)C(=O)c2sc3ccccc3c2Cl)nc2ccccc21 (stereo not drawn)	205	8	-9	-1	-1	0	nt
COc1ccc(-n2c(SCC(=O)Nc3nccs3)nnc2-c2ccc(Cl)cc2)cc1	nt	2	-1	6	2	-1	nt
COC(=O)C[C@H]1CC[C@H]2[C@H](COc3ccc(NS(=O)(=O)c4cccc(F)c4)cc3C(=O)N2C)O1	nt	5	nt	nt	nt	nt	nt
C/C(=N/NC(=O)CN1CCN(Cc2ccccc2Cl)CC1)c1cccc(O)c1	nt	0	nt	nt	nt	nt	nt
O=C(c1cccnc1)N1CCN(Cc2ccc3ccccc3c2)CC1	184	-6	7	2	0	10*	0
COc1cc(CC(=O)OCC(=O)NC2CCCC2)cc(OC)c1OC	520	-2	2	2	-3	12*	-1
CCNC(=O)/C(C#N)=C/c1c(N2CCN(c3ccc(OC)cc3)CC2)nc2c(C)cccn2c1=O	220	0	5	-3	0	14*	1
COc1ccc([N+](=O)[O-])cc1NCc1ccccc1C	608	1	0	1	3	-1	nt
SMILES	T cell modulator	rCAG RNA binder	Beta2AR agonist	Exocytosis inh	MPTP block	V-ATPase pH	VATPase regulator
C=CC[C@@H](CC(=O)N(CCO)Cc1ccccc1)C(=O)N[C@@H](C)COC(=O)[C@@H](CC=C)CC(=O)OC(C)(C)C	438	-11	-2	64*	-1	14*	5
CCOC(=O)C1CCN(C(=O)COC(=O)/C=C/c2ccccc2)CC1	530	-2	7	-4	1	9.4*	-5
CCN(CC)CCNC(C(=O)Nc1cc(C(F)(F)F)ccc1Cl)c1ccccc1 (stereo not drawn)	299	-5	-11	-2	0	5	nt
O=c1c2ccccc2n(Cc2ccno2)n1[C@@H](Cc1ccccc1)Cn1cc(C2CCCC2)nn1	nt	6	nt	nt	nt	nt	nt
COc1nc(N(C)C)nc(N(C#N)S(=O)(=O)c2ccc(C)cc2)n1	271	0	-2	-3	0	11*	-4
CC(C)C[C@H](NC(=O)c1cccs1)C(=O)N1CCC[C@H]1C(=O)NCc1ccccc1	nt	-2	nt	nt	nt	nt	nt
COc1cc(CNCc2ccc(OC)c(OC)c2OC)cc(OC)c1	482	-1	19	0	-1	12*	-5
CC(=Nc1ccc(Cl)cc1N)c1c(O)cc(C)oc1=O	nt	7	nt	nt	nt	nt	nt
O=C(NN=C1CCCCCCC1)c1ccc(F)cc1	316	-3	-3	1	-2	1	-4
CCCN(C(=O)COc1ccc(C(C)=O)cc1OC)C1CCS(=O)(=O)C1 (stereo not drawn)	332	-1	4	-7	0	10*	-5
O=C1CC(N2CCC(c3nc4ccccc4[nH]3)CC2)C(=O)N1c1cccc(F)c1 (stereo not drawn)	240	-2	-4	-2	0	5.8*	3
O=C(CCNC(=O)c1ccccc1)NNC(=O)COc1ccccc1Cl	690	-1	7	0	0	8.2*	0
Cc1nc2ccc(NC(=O)c3ccc(S(=O)(=O)N(C)C)cc3)cc2s1	215	2	4	1	0	3	nt
CS(=O)(=O)N1Cc2ccccc2CC1C(=O)OCC(=O)NCCc1ccc(S(N)(=O)=O)cc1 (stereo not drawn)	378	6	12	7	-3	12*	1
CCOc1ccccc1N(CC(=O)Nc1cccnc1)S(=O)(=O)c1ccc(C)cc1	259	-5	3	8	-2	9.9*	6
COc1ccc(/C=C/S(=O)(=O)NCC(C)C)c(CNC(=O)OC(C)(C)C)c1	nt	2	nt	nt	nt	nt	nt
O=C(c1sccc1Cl)N1CCC(n2nnc3ncccc32)CC1	nt	-1	nt	nt	nt	nt	nt
Cc1ccc(C(=O)OCCc2sc[n+](Cc3ccccc3)c2C)cc1	399	1	-1	-1	-2	47*	2
CCc1cc(-c2cnnn2Cc2ccc3ccccc3c2)ccc1-c1cn(CC(C)C)nn1	nt	3	nt	-2	1	7.2*	1

Screens: PubChem, several laboratories
